Laboratory results as given in ChEMBL document CHEMBL1141626, “Thiosemicarbazones active against Clostridium difficile” (2008).
≈ marks a conversion by molar mass, not a printed value.

Key:
Type in all cases: functional
Clostridioides difficile [1] = assay: Antimicrobial activity against Clostridium difficile Z164 after 48 hrs
In short: (§1)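 Anaerobes incubated in an anaerobic cabinet for broth MIC determination. Drug-free incubations of the same organisms served as controls. Value is the minimum inhibitory concentration.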

Staphylococcus aureus [2] = assay: Antimicrobial activity against methicillin-resistant Staphylococcus aureus B3 after 24 hrs
In short: (§2)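 MIC by dilution in nutrient broth. Anaerobic organisms were incubated in an anaerobic cabinet. Controls were the same organisms incubated without test compound.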

Clostridioides difficile [3] = assay: Antimicrobial activity against Clostridium difficile Z16 after 48 hrs; in short: as §1
Cutibacterium acnes [4] = assay: Antimicrobial activity against Propionibacterium acnes D1 after 48 hrs; in short: as §2
Clostridioides difficile [5] = assay: Antimicrobial activity against Clostridium difficile Z177 after 48 hrs; in short: as §1
Clostridioides difficile [6] = assay: Antimicrobial activity against Clostridium difficile Z162 after 48 hrs; in short: as §1
Candida albicans [7] = assay: Antimicrobial activity against Candida albicans 1012155
Cutibacterium acnes [8] = assay: Antimicrobial activity against Propionibacterium acnes D3 after 48 hrs; in short: as §2
Clostridioides difficile [9] = assay: Antimicrobial activity against Clostridium difficile NCTC 11204 after 48 hrs; settings: NCTC 11204, 48 h; in short: as §1
Cutibacterium acnes [10] = assay: Antimicrobial activity against Propionibacterium acnes C5 after 48 hrs; in short: as §2
Staphylococcus aureus [11] = assay: Antimicrobial activity against epidemic methicillin-resistant Staphylococcus aureus 15 after 24 hrs; in short: as §2
Staphylococcus aureus [12] = assay: Antimicrobial activity against Staphylococcus aureus T1 after 24 hrs; in short: as §2
Staphylococcus aureus [13] = assay: (§3) Antimicrobial activity against Staphylococcus aureus H1 after 24 hrs; in short: as §2
Staphylococcus aureus [14] = assay: Antimicrobial activity against methicillin-resistant Staphylococcus aureus A3 after 24 hrs; in short: as §2
Cutibacterium acnes [15] = assay: Antimicrobial activity against Propionibacterium acnes NCTC 737 after 48 hrs; settings: NCTC 737, 48 h; in short: as §2
Acinetobacter sp. [16] = assay: Antimicrobial activity against Acinetobacter sp.3
Clostridioides difficile [17] = assay: Antimicrobial activity against Clostridium difficile O27 after 48 hrs; in short: as §1
Staphylococcus aureus [18] = assay: Antimicrobial activity against methicillin-resistant Staphylococcus aureus B1 after 24 hrs; in short: as §2
Clostridioides difficile [19] = assay: Antimicrobial activity against Clostridium difficile Z1579 after 48 hrs; in short: as §1
[20] = test system: Staphylococcus epidermidis; assay: Antimicrobial activity against Staphylococcus epidermidis 11 after 24 hrs; in short: as §2
[21] = test system: Staphylococcus epidermidis; assay: Antimicrobial activity against Staphylococcus epidermidis 10 after 24 hrs; in short: as §2
Clostridioides difficile [22] = assay: Antimicrobial activity against Clostridium difficile Z1568 after 48 hrs; in short: as §1
Clostridioides difficile [23] = assay: Antimicrobial activity against Clostridium difficile Z229 after 48 hrs; in short: as §1
[24] = test system: Staphylococcus epidermidis; assay: Antimicrobial activity against Staphylococcus epidermidis 4 after 24 hrs; in short: as §2
Clostridioides difficile [25] = assay: Antimicrobial activity against Clostridium difficile Z175 after 48 hrs; in short: as §1
Clostridioides difficile [26] = assay: Antimicrobial activity against Clostridium difficile Z158 after 48 hrs; in short: as §1
Clostridioides difficile [27] = assay: Antimicrobial activity against Clostridium difficile Z21 after 48 hrs; in short: as §1
Cutibacterium acnes [28] = assay: Antimicrobial activity against Propionibacterium acnes C3 after 48 hrs; in short: as §2
[29] = test system: Staphylococcus epidermidis; assay: Antimicrobial activity against Staphylococcus epidermidis 9 after 24 hrs; in short: as §2
Staphylococcus aureus [30] = assay: as §3; in short: as §2; remark: listed apart in the source
[31] = test system: Staphylococcus epidermidis; assay: Antimicrobial activity against Staphylococcus epidermidis 7A after 24 hrs; in short: as §2
Clostridioides difficile [32] = assay: Antimicrobial activity against Clostridium difficile Z173 after 48 hrs; in short: as §1
Candida albicans [33] = assay: Antimicrobial activity against Candida albicans 1013781
Clostridioides difficile [34] = assay: Antimicrobial activity against Clostridium difficile Z251 after 48 hrs; in short: as §1
Staphylococcus aureus [35] = assay: Antimicrobial activity against methicillin-resistant Staphylococcus aureus D1 after 24 hrs; in short: as §2
Clostridioides difficile [36] = assay: Antimicrobial activity against Clostridium difficile Z1591 after 48 hrs; in short: as §1
Acinetobacter sp. [37] = assay: Antimicrobial activity against Acinetobacter sp.4
Staphylococcus aureus [38] = assay: Antimicrobial activity against methicillin-sensitive Staphylococcus aureus A3 after 24 hrs; in short: as §2
Candida albicans [39] = assay: Antimicrobial activity against Candida albicans 1009116

## CCNC(=S)N/N=C/C=C/c1ccc([N+](=O)[O-])o1
Clostridioides difficile [1]
  MIC: 1 µg/mL (≈ 3.73 µM)
Staphylococcus aureus [2]
  MIC: 4 µg/mL (≈ 14.9 µM)
Clostridioides difficile [3]
  MIC: 8 µg/mL (≈ 29.8 µM)
Cutibacterium acnes [4]
  MIC: 4 µg/mL (≈ 14.9 µM)
Clostridioides difficile [5]
  MIC: 2 µg/mL (≈ 7.45 µM)
Clostridioides difficile [6]
  MIC: 0.125 µg/mL (≈ 0.466 µM)
Candida albicans [7]
  MIC: 128 µg/mL (≈ 477 µM)
Cutibacterium acnes [8]
  MIC: 4 µg/mL (≈ 14.9 µM)
Clostridioides difficile [9]
  MIC: 4 µg/mL (≈ 14.9 µM)
Cutibacterium acnes [10]
  MIC: 32 µg/mL (≈ 119 µM)
Staphylococcus aureus [11]
  MIC: 4 µg/mL (≈ 14.9 µM)
Staphylococcus aureus [12]
  MIC: 4 µg/mL (≈ 14.9 µM)
Staphylococcus aureus [13]
  MIC: 64 µg/mL (≈ 239 µM)
Staphylococcus aureus [14]
  MIC: 4 µg/mL (≈ 14.9 µM)
Cutibacterium acnes [15]
  MIC: 4 µg/mL (≈ 14.9 µM)
Acinetobacter sp. [16]
  MIC: 128 µg/mL (≈ 477 µM)
Clostridioides difficile [17]
  MIC: 8 µg/mL (≈ 29.8 µM)
Staphylococcus aureus [18]
  MIC: 4 µg/mL (≈ 14.9 µM)
Clostridioides difficile [19]
  MIC: 2 µg/mL (≈ 7.45 µM)
[20]
  MIC: 1 µg/mL (≈ 3.73 µM)
[21]
  MIC: 4 µg/mL (≈ 14.9 µM)
Clostridioides difficile [22]
  MIC: 1 µg/mL (≈ 3.73 µM)
Clostridioides difficile [23]
  MIC: 4 µg/mL (≈ 14.9 µM)
[24]
  MIC: 4 µg/mL (≈ 14.9 µM)
Clostridioides difficile [25]
  MIC: 0.5 µg/mL (≈ 1.86 µM)
Clostridioides difficile [26]
  MIC: 2 µg/mL (≈ 7.45 µM)
Clostridioides difficile [27]
  MIC: 16 µg/mL (≈ 59.6 µM)
Cutibacterium acnes [28]
  MIC: 2 µg/mL (≈ 7.45 µM)
[29]
  MIC: 1 µg/mL (≈ 3.73 µM)
Staphylococcus aureus [30]
  MIC: 16 µg/mL (≈ 59.6 µM)
[31]
  MIC: 2 µg/mL (≈ 7.45 µM)
Clostridioides difficile [32]
  MIC: 8 µg/mL (≈ 29.8 µM)
Candida albicans [33]
  MIC: 128 µg/mL (≈ 477 µM)
Clostridioides difficile [34]
  MIC: 1 µg/mL (≈ 3.73 µM)
Staphylococcus aureus [35]
  MIC: 4 µg/mL (≈ 14.9 µM)
Clostridioides difficile [36]
  MIC: 1 µg/mL (≈ 3.73 µM)
Acinetobacter sp. [37]
  MIC: 128 µg/mL (≈ 477 µM)
Staphylococcus aureus [38]
  MIC: 4 µg/mL (≈ 14.9 µM)
Candida albicans [39]
  MIC: 128 µg/mL (≈ 477 µM)
